Test results published in ChEMBL document CHEMBL2417469, “Synthesis of novel analogs of 2-pyrazoline obtained from [(7-chloroquinolin-4-yl)amino]chalcones and hydrazine as potential antitumor and antimalarial agents” (Eur J Med Chem, 2013).

Assays:
Format in all cases: functional
[1] = system: OVCAR-4; experiment: Cytotoxicity against human OVCAR4 cells after 48 hrs by SRB assay; conditions: OVCAR-4, 48 h
How it was run: (§1)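 NCI 60-cell-line screen. Cells preincubated 24 h at 37 °C, 5% CO2; time-zero plates TCA-fixed. Compounds dissolved in DMSO and tested at five concentrations (100, 10, 1.0, 0.1, 0.01 µM) for 48 h continuous exposure. Adherent cells fixed with cold TCA (10% final), then SRB stained; absorbance at 515 nm. GI50, TGI and LC50 calculated from growth relative to time-zero and untreated controls.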

[2] = system: SK-MEL-28; experiment: Cytotoxicity against human SK-MEL-28 cells after 48 hrs by SRB assay; conditions: SK-MEL-28, 48 h; for CC50: read-out: LC50 (the source's name); how it was run: as §1
[3] = system: DU-145; experiment: Cytotoxicity against human DU145 cells after 48 hrs by SRB assay; conditions: DU-145, 48 h; how it was run: as §1
[4] = system: UACC-62; experiment: Cytotoxicity against human UACC62 cells after 48 hrs by SRB assay; conditions: UACC-62, 48 h; for CC50: read-out: LC50 (the source's name)
How it was run: (§2)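 NCI 60-cell screen. Cells grew 24 h (37 °C, 5% CO2) before compound was added. Compounds were in DMSO and diluted in medium with gentamicin, then tested at five levels (100, 10, 1.0, 0.1, 0.01 µM) with 48 h continuous exposure. Adherent cells were fixed with TCA (10% final) and stained with 0.4% SRB, absorbance read at 515 nm. A time-zero plate was included. LC50 is the concentration giving 50% loss of protein relative to time zero.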

[5] = system: T47D; experiment: Cytotoxicity against human T47D cells after 48 hrs by SRB assay; how it was run: as §2
[6] = system: A549; experiment: Cytotoxicity against human A549/ATCC cells after 48 hrs by SRB assay; conditions: A549, 48 h; for CC50: read-out: LC50 (the source's name); how it was run: as §1
[7] = system: HCT-116; experiment: Cytotoxicity against human HCT116 cells after 48 hrs by SRB assay; conditions: HCT-116, 48 h; how it was run: as §1
[8] = system: NCI-H226; experiment: Cytotoxicity against human NCI-H226 cells after 48 hrs by SRB assay; conditions: NCI-H226, 48 h; how it was run: as §1
[9] = system: 786-0; experiment: Cytotoxicity against human 786-0 cells after 48 hrs by SRB assay; conditions: 786-0, 48 h; how it was run: as §1
[10] = system: NCI-H23; experiment: Cytotoxicity against human NCI-H23 cells after 48 hrs by SRB assay; conditions: NCI-H23, 48 h; for CC50: read-out: LC50 (the source's name); how it was run: as §1
[11] = system: MOLT-4; experiment: Cytotoxicity against human MOLT4 cells after 48 hrs by SRB assay; conditions: MOLT-4, 48 h; how it was run: as §1
[12] = system: SNB-75; experiment: Cytotoxicity against human SNB75 cells after 48 hrs by SRB assay; conditions: SNB-75, 48 h; how it was run: as §2
[13] = system: LOX IMVI; experiment: Cytotoxicity against human LOXIMVI cells after 48 hrs by SRB assay; how it was run: as §1
[14] = system: A498; experiment: Cytotoxicity against human A498 cells after 48 hrs by SRB assay; conditions: A498, 48 h; for CC50: read-out: LC50 (the source's name); how it was run: as §1
[15] = system: OVCAR-3; experiment: Cytotoxicity against human OVCAR3 cells after 48 hrs by SRB assay; conditions: OVCAR-3, 48 h; how it was run: as §1
[16] = system: PC-3; experiment: Cytotoxicity against human PC3 cells after 48 hrs by SRB assay; conditions: PC-3, 48 h; how it was run: as §1
[17] = system: KM12; experiment: Cytotoxicity against human KM12 cells after 48 hrs by SRB assay; conditions: KM12, 48 h; how it was run: as §1
[18] = system: SN12C; experiment: Cytotoxicity against human SN12C cells after 48 hrs by SRB assay; how it was run: as §1
[19] = system: SNB-19; experiment: Cytotoxicity against human SNB19 cells after 48 hrs by SRB assay; conditions: SNB-19, 48 h; how it was run: as §2
[20] = system: HOP-92; experiment: Cytotoxicity against human HOP92 cells after 48 hrs by SRB assay; conditions: HOP-92, 48 h; how it was run: as §1
[21] = system: Malme-3M; experiment: Cytotoxicity against human MALME-3M cells after 48 hrs by SRB assay; how it was run: as §1
[22] = system: UACC-257; experiment: Cytotoxicity against human UACC257 cells after 48 hrs by SRB assay; conditions: UACC-257, 48 h; how it was run: as §2
[23] = system: SK-MEL-5; experiment: Cytotoxicity against human SK-MEL-5 cells after 48 hrs by SRB assay; conditions: SK-MEL-5, 48 h; how it was run: as §1
[24] = system: HCC 2998; experiment: Cytotoxicity against human HCC2998 cells after 48 hrs by SRB assay; conditions: HCC 2998, 48 h; how it was run: as §1
[25] = system: TK-10; experiment: Cytotoxicity against human TK10 cells after 48 hrs by SRB assay; conditions: TK-10, 48 h; how it was run: as §2
[26] = system: M14; experiment: Cytotoxicity against human M14 cells after 48 hrs by SRB assay; conditions: M14, 48 h; for CC50: read-out: LC50 (the source's name); how it was run: as §1
[27] = system: SF-295; experiment: Cytotoxicity against human SF295 cells after 48 hrs by SRB assay; conditions: SF-295, 48 h; how it was run: as §1
[28] = system: NCI-H522; experiment: Cytotoxicity against human NCI-H522 cells after 48 hrs by SRB assay; conditions: NCI-H522, 48 h; for CC50: read-out: LC50 (the source's name); how it was run: as §1
[29] = system: MDA-MB-231; experiment: Cytotoxicity against human MDA-MB-231 cells after 48 hrs by SRB assay; conditions: MDA-MB-231, 48 h; how it was run: as §1
[30] = system: MDA-MB-435; experiment: Cytotoxicity against human MDA-MB-435 cells after 48 hrs by SRB assay; conditions: MDA-MB-435, 48 h; how it was run: as §1
[31] = system: HOP-62; experiment: Cytotoxicity against human HOP62 cells after 48 hrs by SRB assay; conditions: HOP-62, 48 h; how it was run: as §1
[32] = system: SK-MEL-2; experiment: Cytotoxicity against human SK-MEL-2 cells after 48 hrs by SRB assay; conditions: SK-MEL-2, 48 h; how it was run: as §1
[33] = system: COLO 205; experiment: Cytotoxicity against human COLO205 cells after 48 hrs by SRB assay; conditions: COLO 205, 48 h; how it was run: as §1
[34] = system: UO-31; experiment: Cytotoxicity against human UO31 cells after 48 hrs by SRB assay; conditions: UO-31, 48 h; how it was run: as §2

CC(=O)N1N=C(c2ccc(Nc3ccnc4cc(Cl)ccc34)cc2)CC1c1ccc(Cl)cc1 (stereo not drawn)
GI50 [1]: 6.92 µM | LC50 [1]: > 100 µM | GI50 [2]: 4.88 µM | CC50 [2]: > 100 µM | GI50 [3]: > 100 µM | LC50 (concentration killing 50% of cells) [3]: > 100 µM | GI50 [4]: 2.95 µM | CC50 [4]: > 100 µM | GI50 [5]: 1.57 µM | LC50 (concentration giving 50% cell kill relative to time zero) [5]: > 100 µM | GI50 [6]: 8.81 µM | CC50 [6]: > 100 µM | GI50 [7]: 38.8 µM | LC50 [7]: > 100 µM | GI50 [8]: > 100 µM | LC50 (50% lethal concentration) [8]: > 100 µM | GI50 [9]: > 100 µM | LC50 [9]: > 100 µM | GI50 [10]: > 100 µM | CC50 [10]: > 100 µM | GI50 [11]: 2.42 µM | LC50 [11]: > 100 µM | LC50 (50% net cell kill) [12]: > 100 µM | GI50 [13]: 3.15 µM | LC50 [13]: > 100 µM | GI50 [14]: > 100 µM | CC50 [14]: > 100 µM | GI50 [15]: 7.19 µM | LC50 [15]: > 100 µM | GI50 [16]: 3.02 µM | LC50 [16]: > 100 µM | GI50 [17]: 6.59 µM | LC50 (concentration killing 50% of cells) [17]: > 100 µM | GI50 [18]: 30.7 µM | LC50 (50% net cell kill relative to time zero) [18]: > 100 µM | GI50 [19]: > 100 µM | LC50 [19]: > 100 µM | GI50 [20]: > 100 µM | LC50 (concentration killing 50% of cells) [20]: > 100 µM | LC50 [21]: > 100 µM | GI50 [22]: > 100 µM | LC50 [22]: > 100 µM | GI50 [23]: 2.2 µM | LC50 (concentration killing 50% of cells present at time zero) [23]: > 100 µM | GI50 [24]: > 100 µM | LC50 [24]: > 100 µM | GI50 [25]: > 100 µM | LC50 (concentration giving 50% cell loss vs time zero) [25]: > 100 µM | GI50 [26]: 5.24 µM | CC50 [26]: > 100 µM | GI50 [27]: 3.58 µM | LC50 [27]: > 100 µM | GI50 [28]: 5.05 µM | CC50 [28]: > 100 µM | GI50 [29]: > 100 µM | LC50 (concentration killing 50% of cells present at time zero) [29]: > 100 µM | GI50 [30]: 0.57 µM | LC50 [30]: > 100 µM | GI50 [31]: > 100 µM | LC50 (50% lethal concentration) [31]: > 100 µM | GI50 [32]: > 100 µM | LC50 [32]: > 100 µM | GI50 [33]: 5.93 µM | LC50 [33]: > 100 µM | GI50 [34]: 3.87 µM | LC50 [34]: > 100 µM

O=CN1N=C(c2ccc(Nc3ccnc4cc(Cl)ccc34)cc2)CC1c1ccc(Cl)cc1 (stereo not drawn)
GI50 [1]: 6.48 µM | LC50 [1]: > 100 µM | GI50 [2]: 0.76 µM | CC50 [2]: > 100 µM | GI50 [3]: 1.94 µM | LC50 (concentration killing 50% of cells) [3]: > 100 µM | GI50 [4]: 0.57 µM | CC50 [4]: > 100 µM | GI50 [5]: 1.56 µM | LC50 (concentration giving 50% cell kill relative to time zero) [5]: > 100 µM | GI50 [6]: 0.99 µM | CC50 [6]: > 100 µM | GI50 [7]: 0.5 µM | LC50 [7]: > 100 µM | GI50 [8]: 4.66 µM | LC50 (50% lethal concentration) [8]: > 100 µM | GI50 [9]: 0.91 µM | LC50 [9]: > 100 µM | GI50 [10]: 2.77 µM | CC50 [10]: > 100 µM | GI50 [11]: 0.53 µM | LC50 [11]: > 100 µM | GI50 [12]: 0.42 µM | LC50 (50% net cell kill) [12]: > 100 µM | GI50 [13]: 0.6 µM | LC50 [13]: > 100 µM | GI50 [14]: > 100 µM | CC50 [14]: > 100 µM | GI50 [15]: 0.35 µM | LC50 [15]: > 100 µM | GI50 [16]: 0.48 µM | LC50 [16]: > 100 µM | GI50 [17]: 0.54 µM | LC50 (concentration killing 50% of cells) [17]: > 100 µM | GI50 [18]: 0.98 µM | LC50 (50% net cell kill relative to time zero) [18]: > 100 µM | GI50 [19]: 1.92 µM | LC50 [19]: > 100 µM | GI50 [20]: > 100 µM | LC50 (concentration killing 50% of cells) [20]: > 100 µM | LC50 [21]: > 100 µM | GI50 [22]: > 100 µM | LC50 [22]: > 100 µM | GI50 [23]: 0.81 µM | LC50 (concentration killing 50% of cells present at time zero) [23]: > 100 µM | GI50 [24]: 1.61 µM | LC50 [24]: > 100 µM | GI50 [25]: 9.57 µM | LC50 (concentration giving 50% cell loss vs time zero) [25]: > 100 µM | GI50 [26]: 0.62 µM | CC50 [26]: > 100 µM | GI50 [27]: 0.27 µM | LC50 [27]: > 100 µM | GI50 [28]: 0.39 µM | CC50 [28]: > 100 µM | GI50 [29]: 1.43 µM | LC50 (concentration killing 50% of cells present at time zero) [29]: > 100 µM | GI50 [30]: 0.2 µM | LC50 [30]: > 100 µM | GI50 [31]: 0.86 µM | LC50 (50% lethal concentration) [31]: > 100 µM | GI50 [32]: 7.86 µM | LC50 [32]: > 100 µM | GI50 [33]: 2.4 µM | LC50 [33]: > 100 µM | GI50 [34]: 1.3 µM | LC50 [34]: > 100 µM
